Laboratory results published in ChEMBL document CHEMBL2331225, “Structure-based design, synthesis and evaluation of novel anthra[1,2-d]imidazole-6,11-dione derivatives as telomerase inhibitors and potential for cancer polypharmacology” (Eur J Med Chem, 2013).
The source made the active and inactive calls. The calls are words filed in the database; no cut-off is given here.

Columns and labels:
[1] = target: T1, Telomerase reverse transcriptase (Homo sapiens, UniProt O14746); assay: Inhibition of TERT transcriptional activity in human H1299 cells assessed SEAP activity at 1 uM incubated for 24 hrs by SEAP assay; format: cell-based; parameters: scale not given: the % may be the effect or the level left
T1 sequence (O14746 whole entry): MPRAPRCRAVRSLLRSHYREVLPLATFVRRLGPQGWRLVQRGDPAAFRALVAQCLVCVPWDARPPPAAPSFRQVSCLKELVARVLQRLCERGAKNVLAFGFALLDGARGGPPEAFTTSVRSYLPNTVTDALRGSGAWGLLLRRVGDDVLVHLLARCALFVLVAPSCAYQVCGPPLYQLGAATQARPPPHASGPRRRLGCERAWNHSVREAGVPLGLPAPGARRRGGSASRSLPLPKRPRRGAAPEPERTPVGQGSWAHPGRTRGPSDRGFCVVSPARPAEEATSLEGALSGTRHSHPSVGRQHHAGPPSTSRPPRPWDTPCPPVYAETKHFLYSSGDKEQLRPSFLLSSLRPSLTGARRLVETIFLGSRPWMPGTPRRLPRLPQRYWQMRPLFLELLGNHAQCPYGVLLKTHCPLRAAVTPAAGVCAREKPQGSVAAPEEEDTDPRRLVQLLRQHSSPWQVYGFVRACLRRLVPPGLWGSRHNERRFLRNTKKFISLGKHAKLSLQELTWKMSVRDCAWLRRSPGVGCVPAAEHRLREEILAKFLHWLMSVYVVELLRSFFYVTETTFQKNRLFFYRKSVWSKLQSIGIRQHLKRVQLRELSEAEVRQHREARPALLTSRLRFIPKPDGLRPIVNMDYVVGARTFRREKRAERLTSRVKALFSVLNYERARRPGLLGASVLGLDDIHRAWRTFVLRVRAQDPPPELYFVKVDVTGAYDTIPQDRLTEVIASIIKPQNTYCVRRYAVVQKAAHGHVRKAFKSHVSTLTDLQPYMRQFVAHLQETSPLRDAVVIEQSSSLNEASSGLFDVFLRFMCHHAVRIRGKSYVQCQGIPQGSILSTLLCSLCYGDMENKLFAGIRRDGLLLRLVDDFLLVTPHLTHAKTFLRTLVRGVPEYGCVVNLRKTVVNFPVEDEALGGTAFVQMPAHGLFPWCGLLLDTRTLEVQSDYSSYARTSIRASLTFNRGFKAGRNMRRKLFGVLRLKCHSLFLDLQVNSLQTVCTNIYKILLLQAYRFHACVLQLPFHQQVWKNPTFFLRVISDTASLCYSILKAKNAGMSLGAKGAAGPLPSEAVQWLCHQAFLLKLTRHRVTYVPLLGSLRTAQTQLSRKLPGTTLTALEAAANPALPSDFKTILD
Method in brief: (§1)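 H1299 stable clones carry the hTERT promoter (−3338 to +1 bp) upstream of SEAP, introduced by electroporation and selected with G418. About 2 × 10³ cells per well were grown 24 h at 37 °C, given fresh medium, then drug for 24 h. Collected media were heated at 65 °C for 10 min, mixed with equal SEAP buffer (2 M diethanolamine, 1 mM MgCl₂, 20 mM L-homoarginine) and p-nitrophenyl phosphate at 12 mM final.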

[2] = Cytotoxicity against human H1299 cells assessed as cell viability at 10 uM after 48 hrs by MTT assay; format: functional; settings: NCI-H1299, 48 h, read-out: Activity
Method in brief: (§2)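 H1299 cells at about 2 × 10³ per well were grown 24 h at 37 °C in 5% CO₂. Compounds were dissolved in DMSO just before use and diluted into complete medium. After 48 h exposure, MTT was added for 4 h at 37 °C, then lysis buffer (20% SDS, 50% DMF) for 16 h at 37 °C. Absorbance was read at 550 nm.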

[3] = target: T1, Telomerase reverse transcriptase; assay: Inhibition of TERT transcriptional activity in human H1299 cells assessed SEAP activity at 10 uM incubated for 24 hrs by SEAP assay; format: cell-based; parameters: scale not given: the % may be the effect or the level left; method in brief: as §1
[4] = Cytotoxicity against human H1299 cells assessed as cell viability at 1 uM after 48 hrs by MTT assay; format: functional; settings: NCI-H1299, 48 h, read-out: Activity; method in brief: as §2
PC-3 [5] = assay: Growth inhibition of human PC3 cells after 48 hrs by SRB assay; format: functional, cell-based; settings: PC-3, 48 h
Method in brief: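 PC-3 cells were seeded in medium with 5% FBS; after 24 h a plate was fixed with 10% TCA as T₀. Vehicle (0.1% DMSO) or compound was given for 48 h, then cells were TCA-fixed, stained with 0.4% SRB in 1% acetic acid, solubilized in 10 mM Trizma base and read at 515 nm. IC₅₀ is the concentration halving the protein increase seen in controls.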

DU-145 = assay: Cytotoxicity against human DU145 cells assessed as cell growth level at 10 uM; format: functional
[6] = target: T1, Telomerase reverse transcriptase; assay: Inhibition of TERT activity in human H1299 cells homogenates incubated for 5 mins at 100 uM by TRAP assay; format: cell-free
Method in brief: (§3)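 Telomerase-active extracts were prepared from H1299 cells, and lysate protein was measured against BSA standards. Compounds were tested in the TRAP assay, with RNase A-treated extracts as negative controls.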

[7] = target: T1, Telomerase reverse transcriptase; assay: Inhibition of TERT transcriptional activity in human H1299 cells assessed SEAP activity at 100 uM incubated for 24 hrs by SEAP assay; format: cell-based; parameters: scale not given: the % may be the effect or the level left; method in brief: as §1
IMR-90 = assay: Cytotoxicity against human IMR90 cells after 48 hrs by MTT assay; format: cell-based; settings: IMR-90, 48 h
[8] = Cytotoxicity against human H1299 cells expressing hTERT and SEAP after 48 hrs by MTT assay; format: cell-based; settings: nci-h1299, 48 h
Method in brief: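 H1299 stably carrying P_hTERT-SEAP, about 2 × 10³ cells per well, were grown 24 h at 37 °C, washed with PBS and given fresh medium. Compounds were added at varying amounts for 48 h, and growth was measured by MTT read at 550 nm. Values come from three experiments, with untreated cells set as 100%.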

PC-3 [9] = assay: Cytotoxicity against human PC3 cells assessed as cell growth level at 10 uM; format: functional
[10] = Cytotoxicity against human H1299 cells assessed as cell viability at 100 uM after 48 hrs by MTT assay; format: functional; settings: NCI-H1299, 48 h, read-out: Activity; method in brief: as §2
A498 = assay: Cytotoxicity against human A498 cells assessed as cell growth level at 10 uM; format: functional
[11] = target: DNA polymerase I, thermostable (Thermus aquaticus) (UniProt P19821); assay: Inhibition of Thermus aquaticus DNA polymerase compound after telomerase extension step and before PCR-amplification step during TRAP assay
Chain of DNA polymerase I, thermostable (Thermus aquaticus) (P19821 whole entry): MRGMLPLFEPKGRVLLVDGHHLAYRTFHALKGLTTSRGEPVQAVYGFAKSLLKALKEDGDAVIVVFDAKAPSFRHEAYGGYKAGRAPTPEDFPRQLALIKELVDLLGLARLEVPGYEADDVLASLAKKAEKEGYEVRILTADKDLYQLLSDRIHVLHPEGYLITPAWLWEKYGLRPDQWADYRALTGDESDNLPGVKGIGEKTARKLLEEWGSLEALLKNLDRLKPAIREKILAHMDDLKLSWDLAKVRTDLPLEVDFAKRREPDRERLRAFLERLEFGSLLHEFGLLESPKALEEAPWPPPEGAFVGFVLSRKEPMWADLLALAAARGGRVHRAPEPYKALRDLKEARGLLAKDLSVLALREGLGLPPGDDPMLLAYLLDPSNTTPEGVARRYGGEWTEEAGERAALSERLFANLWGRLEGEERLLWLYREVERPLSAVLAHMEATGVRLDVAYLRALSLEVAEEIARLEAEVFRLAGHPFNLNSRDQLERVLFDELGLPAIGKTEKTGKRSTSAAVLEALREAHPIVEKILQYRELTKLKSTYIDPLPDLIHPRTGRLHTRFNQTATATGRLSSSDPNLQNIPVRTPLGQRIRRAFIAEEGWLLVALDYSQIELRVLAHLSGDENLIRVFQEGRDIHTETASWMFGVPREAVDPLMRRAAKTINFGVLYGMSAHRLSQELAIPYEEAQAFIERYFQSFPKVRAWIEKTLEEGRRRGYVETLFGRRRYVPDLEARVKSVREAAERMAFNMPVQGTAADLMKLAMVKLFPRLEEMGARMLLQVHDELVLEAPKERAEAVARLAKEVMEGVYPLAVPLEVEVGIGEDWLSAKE
Method in brief: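 TRAP-m variant: compounds were added after the telomerase extension step and before PCR amplification, using H1299 telomerase extracts, with RNase A-treated extracts as negative control.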

[12] = target: T1, Telomerase reverse transcriptase; assay: Inhibition of TERT activity in human H1299 cells homogenates incubated for 5 mins by TRAP assay; format: cell-free; method in brief: as §3

Structure (SMILES) | Activity [1] | viability at 10 µM [2] | Activity [3] | viability at 1 µM [4] | IC50 (PC-3 [5]) | Activity (DU-145) | TERT inhibition (active/not active) [6] | Activity [7] | IC50 (IMR-90) | Activity [8] | Activity (PC-3 [9]) | viability at 100 µM [10] | Activity (A498) | inhibition [11] | IC50 [12]
O=C1c2ccccc2C(=O)c2c1ccc1nc(CN3CCCCC3)[nH]c21 | 76% | 79% | 44% | 111% | 10.3 µM | 81.94% | inactive | 7% | 100 µM | Non-toxic | 74.9% | 20% | 61.84% |  | 
CN(CCc1ccccn1)Cc1nc2ccc3c(c2[nH]1)C(=O)c1ccccc1C3=O | 96% | 99% | 51% | 104% | 14.2 µM | 99.83% | inactive | 0% |  |  | 83.7% | 0% | 69.6% |  | 
O=C1c2ccccc2C(=O)c2c1ccc1nc(CN3CCN(c4ccccc4)CC3)[nH]c21 | 92% | 54% | 77% | 90% | > 30 µM | 77.91% | inactive | 6% |  |  | 90.69% | 18% | 75.09% |  | 
O=C1c2ccccc2C(=O)c2c1ccc1nc(CCN3CCN(Cc4ccccc4)CC3)[nH]c21 | 73% | 54% | 5% | 96% | 16 µM |  | inactive | 0% | 100 µM | Non-toxic |  | 6% |  |  | 
O=C1c2ccccc2C(=O)c2c1ccc1nc(CN3CCC(CCCC4CCNCC4)CC3)[nH]c21 | 96% | 0% | 8% | 97% | 13.8 µM |  | Active | 3% |  |  |  | 0% |  | inactive | 5 µM
O=C1c2ccccc2C(=O)c2c1ccc1nc(CCN3CCN(c4ncccn4)CC3)[nH]c21 | 83% | 84% | 35% | 91% | > 30 µM |  | inactive | 0% | 100 µM | Non-toxic |  | 0% |  |  | 
O=C1c2ccccc2C(=O)c2c1ccc1nc(CN(Cc3ccccn3)Cc3ccccn3)[nH]c21 | 86% | 13% | 0% | 101% | 6.4 µM |  | inactive | 0% |  |  |  | 0% |  |  | 
O=C1c2ccccc2C(=O)c2c1ccc1nc(CNCc3cccc(C(F)(F)F)c3)[nH]c21 | 87% | 110% | 89% | 114% | > 30 µM |  | inactive | 4% |  |  |  | 32% |  |  | 
COc1cccc(N2CCN(Cc3nc4ccc5c(c4[nH]3)C(=O)c3ccccc3C5=O)CC2)c1 | 105% | 58% | 30% | 81% | 15.3 µM |  | inactive | 3% |  |  |  | 24% |  |  | 
C=CCN1CCN(Cc2nc3ccc4c(c3[nH]2)C(=O)c2ccccc2C4=O)CC1 | 87% | 45% | 17% | 86% | 12.8 µM |  | inactive | 0% |  |  |  | 0% |  |  | 
CN1CCN(CCc2nc3ccc4c(c3[nH]2)C(=O)c2ccccc2C4=O)CC1 | 74% | 32% | 7% | 87% | 17.3 µM |  | inactive | 0% |  |  |  | 0% |  |  | 
CC1CCN(Cc2nc3ccc4c(c3[nH]2)C(=O)c2ccccc2C4=O)CC1 | 102% | 110% | 97% | 114% | > 30 µM |  | inactive | 26% |  |  |  | 32% |  |  | 
O=C1c2ccccc2C(=O)c2c1ccc1nc(CNCc3ccc4c(c3)OCO4)[nH]c21 | 75% | 103% | 75% | 109% | 22.5 µM |  | inactive | 1% |  |  |  | 14% |  |  | 
CCCN(C)Cc1nc2ccc3c(c2[nH]1)C(=O)c1ccccc1C3=O | 96% | 80% | 34% | 93% | 17.1 µM |  | inactive | 0% |  |  |  | 0% |  |  | 
O=C1c2ccccc2C(=O)c2c1ccc1nc(CN3CCC4(CC3)OCCO4)[nH]c21 | 97% | 79% | 96% | 103% | 21.6 µM |  | inactive | 14% |  |  |  | 15% |  |  | 
N#Cc1ccccc1N1CCN(Cc2nc3ccc4c(c3[nH]2)C(=O)c2ccccc2C4=O)CC1 | 106% | 62% | 57% | 78% | 29 µM |  | inactive | 6% |  |  |  | 22% |  |  | 
